Data set [1] has as its target T1, Platelet-derived growth factor receptor beta (Homo sapiens, UniProt P09619). The data set can be described thus: Inhibition of PDGFRbeta in human MDA-MB-231 cells assessed as ULK Ser555 phosphorylation level at 2.5 uM incubated for 24 hrs in presence of control siRNA by Western blot relative to untreated control. It counts as cell-based. Put shortly: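 Cells were transfected with control or PDGFR-β siRNA, then treated with 2.5 μM compound for 24 h. PDGFR-β-AKT-ULK1 pathway phospho-proteins were assessed by western blot: lysis in Hepes pH 7.4 / Triton buffer, 10-15% SDS-PAGE, PVDF, ECL detection, β-actin as loading control.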
On the technique in general: A western blot detects proteins with antibodies after separation by electrophoresis.

In data set [2] the target is T1, Platelet-derived growth factor receptor beta. The experiment in a line: Inhibition of PDGFRbeta in human MDA-MB-231 cells assessed as ULK Ser555 phosphorylation level at 5 uM incubated for 24 hrs by Western blot relative to untreated control. It counts as cell-based. Put shortly:
(§1)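 Cells were treated 24 h at several concentrations. Pooled adherent and floating cells were lysed in Hepes 50 mM pH 7.4 / 1% Triton X-100 buffer with vanadate, NaF, EDTA, PMSF, aprotinin and leupeptin. Equal protein was run on 10-15% SDS-PAGE and blotted to PVDF. PDGFR-β-AKT-ULK1 pathway phospho-proteins were probed and detected by ECL, with β-actin as loading control.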

The test system of data set [3] is MDA-MB-231. The experiment in a line: Effect on total ERK1/2 protein level in human MDA-MB-231 cells at 2.5 uM incubated for 24 hrs in presence of PDGFRbeta siRNA by Western blot relative to untreated control. Conditions: mda-mb-231, 24 h. It counts as cell-based.
Data set [4] has as its target T1, Platelet-derived growth factor receptor beta. The experiment in a line: Inhibition of PDGFRbeta in human MDA-MB-231 cells assessed as mTOR Ser2448 phosphorylation level at 2.5 uM incubated for 24 hrs by Western blot relative to untreated control. It counts as cell-based. An outline of the steps:
as §1

In data set [5] the test system is MDA-MB-231. The experiment in a line: Effect on total ULK1 protein level in human MDA-MB-231 cells at 5 uM incubated for 24 hrs by Western blot relative to untreated control. It counts as ADME, cell-based. The settings on record: mda-mb-231, 24 h. Put shortly: (§2)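 MDA-MB-231 cells were exposed for 24 h. Adherent and floating cells were pooled and lysed for 1 h at 4 °C in 50 mM Hepes pH 7.4 with 1% Triton X-100, orthovanadate, NaF, EDTA, PMSF, aprotinin and leupeptin. After 12,000 rpm clearing, equal protein was run on 10-15% SDS-PAGE and blotted to PVDF. Detection used HRP-ECL, with β-actin as loading control and densitometric quantification.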

For data set [6], the system named is MDA-MB-231. The experiment in a line: Effect on total Akt protein level in human MDA-MB-231 cells at 2.5 uM incubated for 24 hrs in presence of PDGFRbeta siRNA by Western blot relative to untreated control. The settings on record: mda-mb-231, 24 h. It counts as ADME, cell-based. An outline of the steps: as §2
For data set [7], the system named is MDA-MB-231. The experiment in a line: Induction of autophagy in human MDA-MB-231 cells co-transfected with GFP-mRFP-LC3 assessed as increase in LC3 puncta aggregation at 2.5 uM by fluorescence micrsocpy. It counts as functional, cell-based. An outline of the steps:
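Cells were transfected with a GFP/mRFP-LC3 plasmid and incubated with 2.5 μM compound. GFP-LC3 puncta were then observed by fluorescence microscopy.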

The subject of data set [8] is MDA-MB-231. The data set can be described thus: Antiproliferative activity against human MDA-MB-231 cells incubated for 48 hrs by MTT assay. The settings on record: MDA-MB-231, 48 h. It counts as functional, cell-based. Put shortly:
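MDA-MB-231 cells grown in DMEM with 10% FBS under 5% CO2 were seeded at 5×10^4 cells/ml. After 24 h, a concentration series was added for 24, 48 or 72 h and viability was read by MTT. IC50 is mean ± SD of triplicates.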
(Formazan colour is commonly taken as a measure of viable cells.)

The subject of data set [9] is MDA-MB-231. The data set can be described thus: Effect on total Akt protein level in human MDA-MB-231 cells at 5 uM incubated for 24 hrs by Western blot relative to untreated control. It counts as ADME, cell-based. The settings on record: mda-mb-231, 24 h. Put shortly: as §2
Data set [10] deals with T1, Platelet-derived growth factor receptor beta. The experiment in a line: Inhibition of PDGFRbeta in human MDA-MB-231 cells assessed as C-Raf Ser338 phosphorylation level at 10 uM incubated for 24 hrs in presence of PDGFRbeta siRNA by Western blot relative to untreated control. It counts as cell-based.
The test system of data set [11] is MDA-MB-231. The experiment in a line: Induction of autophagy in human MDA-MB-231 cells assessed as change in Beclin-1 protein level at 5 uM incubated for 24 hrs by Western blot method relative to untreated control. It counts as functional. An outline of the steps: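 MDA-MB-231 cells (ATCC; DMEM, 10% FBS, 5% CO2) were treated 24 h over a concentration series. Adherent and floating cells were pooled and lysed 1 h at 4 °C (50 mM Hepes pH 7.4, 1% Triton X-100, phosphatase/protease inhibitors). Equal protein was run on 10-15% SDS-PAGE, transferred to PVDF, probed for Beclin-1, p62 and LC3 with HRP/ECL detection, and normalised to β-actin.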

Data set [12] relates to MDA-MB-231. The experiment in a line: Effect on total c-Raf protein level in human MDA-MB-231 cells at 2.5 uM incubated for 24 hrs in presence of PDGFRbeta siRNA by Western blot relative to untreated control. It counts as cell-based. Conditions: mda-mb-231, 24 h.
Data set [13] addresses T1, Platelet-derived growth factor receptor beta. The experiment in a line: Inhibition of PDGFRbeta in human MDA-MB-231 cells assessed as Akt Thr305 phosphorylation level at 2.5 uM incubated for 24 hrs by Western blot relative to untreated control. It counts as cell-based. Put shortly:
as §1

For data set [14], the system named is MDA-MB-231. The experiment in a line: Induction of apoptosis in human MDA-MB-231 cells assessed as change in cleaved caspase-3 protein level at 10 uM incubated for 24 hrs by Western blot method relative to untreated control. It counts as functional. An outline of the steps: as §2

Active and inactive are the calls of the source. The calls are words filed in the database; no cut-off is given here.

T1 sequence (P09619 whole entry): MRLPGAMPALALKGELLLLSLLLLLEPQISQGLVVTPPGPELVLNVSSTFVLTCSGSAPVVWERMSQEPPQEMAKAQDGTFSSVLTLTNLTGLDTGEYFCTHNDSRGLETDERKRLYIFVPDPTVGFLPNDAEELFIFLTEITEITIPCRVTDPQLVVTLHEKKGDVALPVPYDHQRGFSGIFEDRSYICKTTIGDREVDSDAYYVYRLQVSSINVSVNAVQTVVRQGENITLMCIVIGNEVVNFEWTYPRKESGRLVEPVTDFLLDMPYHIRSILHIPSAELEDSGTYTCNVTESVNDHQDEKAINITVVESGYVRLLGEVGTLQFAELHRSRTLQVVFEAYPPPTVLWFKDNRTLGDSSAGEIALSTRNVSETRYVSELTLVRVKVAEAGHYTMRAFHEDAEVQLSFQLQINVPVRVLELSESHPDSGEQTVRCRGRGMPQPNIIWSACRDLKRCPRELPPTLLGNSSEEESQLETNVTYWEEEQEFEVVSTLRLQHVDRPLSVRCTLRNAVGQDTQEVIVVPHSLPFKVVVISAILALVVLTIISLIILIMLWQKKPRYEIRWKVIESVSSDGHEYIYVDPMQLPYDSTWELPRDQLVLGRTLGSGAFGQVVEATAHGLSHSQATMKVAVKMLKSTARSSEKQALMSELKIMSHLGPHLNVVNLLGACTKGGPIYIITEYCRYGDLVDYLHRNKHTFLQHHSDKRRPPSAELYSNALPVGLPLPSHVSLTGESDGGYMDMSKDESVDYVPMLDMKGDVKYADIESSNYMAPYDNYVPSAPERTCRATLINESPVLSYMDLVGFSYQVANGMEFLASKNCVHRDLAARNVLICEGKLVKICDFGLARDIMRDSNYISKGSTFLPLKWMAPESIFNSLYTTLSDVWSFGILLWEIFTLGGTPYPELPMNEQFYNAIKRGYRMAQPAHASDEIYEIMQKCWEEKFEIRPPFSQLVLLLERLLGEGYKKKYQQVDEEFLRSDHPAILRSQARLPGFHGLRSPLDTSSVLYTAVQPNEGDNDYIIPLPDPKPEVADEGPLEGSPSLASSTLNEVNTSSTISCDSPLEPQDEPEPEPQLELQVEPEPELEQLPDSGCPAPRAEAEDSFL

`COc1cccc(Nc2cc(N3CCN(C(=O)Nc4ccc(C(F)(F)F)cc4)CC3)ncn2)c1`: the fold change (FC) in [1] is 3.21; in data set [2] it was 4.2; in data set [3], 1.08; in data set [4], 0.74; in data set [5], 0.91; in [6] it was 0.63. Also, the “fold change (FC)” value in data set [9] came out at 0.84; in data set [10], 0.66; in data set [11] it was 2.8; in data set [12] it was 0.8; in data set [13] it was 0.95; in [14], 0.32. Further, the result in [7] was Active. This compound also had an IC50 in data set [8] of 680 nM.

The term IC50 denotes the concentration needed to halve the response being measured. The low end stands for inhibition by little substance, the high end for a need for much substance.
